TRPC6 inh – mouse TRPC6 channel inhibitors, primary screen, cell-based, HEK293, membrane potential dye; Short transient receptor potential channel 6 (Mus musculus), Q61143; ACh-evoked depolarization; hits give low values; B-score at 10 µM; hit rate 1.1% among 310,000;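 active = B-score under library mean minus 3 SD, initial fluorescence not abnormally high, positive integrated signal ratio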;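 note: B-score derived from integrated fluorescence ratio over the kinetic read; more negative B-score means stronger inhibition of depolarization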
TRPC4 block – inhibitors of mouse TRPC4 channel, primary screen, Fluo4 calcium, HEK293 TRPC4beta/mu-opioid cells | Short transient receptor potential channel 4 (Mus musculus), Q9QUQ5 | hit rate 0.39% among 300,000 | DAMGO-evoked Fluo4 calcium flux; hits give low values | B-score at 10 µM;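 active = B-score over 3 SD under the library average, no early fluorescence shift, positive overall ratio signal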
Target sequence (Q9QUQ5 whole entry, looked up): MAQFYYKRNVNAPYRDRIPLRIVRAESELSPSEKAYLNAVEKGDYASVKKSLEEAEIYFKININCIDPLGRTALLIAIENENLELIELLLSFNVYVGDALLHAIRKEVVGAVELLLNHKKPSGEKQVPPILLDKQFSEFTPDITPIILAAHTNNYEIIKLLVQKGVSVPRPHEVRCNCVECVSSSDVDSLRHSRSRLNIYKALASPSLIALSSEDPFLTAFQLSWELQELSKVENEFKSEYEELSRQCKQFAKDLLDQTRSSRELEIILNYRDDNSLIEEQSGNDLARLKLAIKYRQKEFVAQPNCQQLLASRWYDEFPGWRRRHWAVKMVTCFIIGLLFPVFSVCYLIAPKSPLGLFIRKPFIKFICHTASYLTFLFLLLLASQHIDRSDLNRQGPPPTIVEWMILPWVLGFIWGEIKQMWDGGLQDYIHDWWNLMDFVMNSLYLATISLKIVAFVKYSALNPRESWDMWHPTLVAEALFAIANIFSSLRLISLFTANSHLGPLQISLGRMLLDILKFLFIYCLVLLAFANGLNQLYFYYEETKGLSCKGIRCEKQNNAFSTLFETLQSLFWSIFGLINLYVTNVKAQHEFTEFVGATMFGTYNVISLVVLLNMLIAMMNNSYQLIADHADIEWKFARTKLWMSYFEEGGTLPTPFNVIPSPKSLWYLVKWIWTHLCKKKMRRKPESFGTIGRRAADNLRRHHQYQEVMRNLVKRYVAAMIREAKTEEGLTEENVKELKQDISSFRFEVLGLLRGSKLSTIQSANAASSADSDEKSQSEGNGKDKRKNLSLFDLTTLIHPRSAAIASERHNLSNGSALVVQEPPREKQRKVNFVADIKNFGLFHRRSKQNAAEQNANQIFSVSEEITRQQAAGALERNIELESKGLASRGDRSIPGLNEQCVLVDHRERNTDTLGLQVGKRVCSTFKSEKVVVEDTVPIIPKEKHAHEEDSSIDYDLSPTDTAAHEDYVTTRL
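material = TRPC4beta/mu-opioid receptor HEK293 cell line | probe or stimulus = sequential submaximal and maximal DAMGO stimulation | compound dosing = one concentration per compound | measured by = Fluo4 Ca2+ flux fluorescence | evaluation = integrated fluorescence ratio relative to baseline, converted to per-well B score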
TRPC6 act – mouse TRPC6 channel activators, primary screen, cell-based, HEK293, membrane potential dye | Short transient receptor potential channel 6 (Mus musculus), Q61143 | HEK293-TRPC6 membrane potential dye fluorescence; hits give high values | B-score at 10 µM | hit rate 0.13% among 310,000 | AID 2550, 2010;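 active = B-score of the integrated fluorescence ratio above library mean plus 3 SD, and starting fluorescence ratio within library mean plus 5 SD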;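 note: higher score means more depolarization so channel activation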
TRPC4 PAM – positive allosteric modulators of TRPC4, primary screen, cell-based, mouse TRPC4beta, HEK293 mu-opioid, Fluo-4 calcium; Short transient receptor potential channel 4 (Mus musculus), Q9QUQ5; DAMGO EC20, Fluo-4 Ca2+ flux; hits give high values; B-score at 10 µM; hit rate 0.42% among 310,000;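 active = B-score of calcium response area above 5 SD of library B-scores, with initial fluorescence ratio within 5 SD of library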
TRPC4 agonist – activators of mouse TRPC4 channel, primary screen, Fluo4 calcium, HEK293 TRPC4beta/mu-opioid cells | Short transient receptor potential channel 4 (Mus musculus), Q9QUQ5 | Fluo4 calcium fluorescence; hits give high values | B-score at 10 µM | hit rate 0.49% among 310,000 | AID 2237, 2010;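 active = B-score above 5 SD of library B-scores, and initial fluorescence ratio not above library mean plus 5 SD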;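 note: positive B-score marks a calcium rise read as TRPC4 activation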
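Technique: kinetic Fluo4 calcium fluorescence; Test system: TRPC4beta and mu-opioid receptor HEK293 stable cells; Measure: B-scored integrated calcium fluorescence ratio; Benchmarks: low control buffer alone, high control maximal DAMGO; Schedule: 45 min room-temperature Fluo4 loading, 110 s read.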
Large screens that a line does not name were inactive. The list is not random: actives were taken first. Their share in the collection is about 2.3%.

N#Cc1ccc(N2CCCNCC2)nc1	TRPC4 agonist 44
CCOC(=O)C1(CCOc2ccccc2)CCN(Cc2ccc(OC)cc2)CC1	TRPC4 agonist 94
CCN(CC)C(=O)Cn1cc(C(=O)C(=O)NCc2ccccn2)c2ccccc21	none
COC(=O)C1=C(COc2ccccc2)NC(=O)NC1c1ccc(Cl)cc1 (stereo not drawn)	TRPC4 PAM 11
Cc1nn(C(C)C(=O)N2CCN(c3ccccn3)CC2)c(=O)c2cc3occc3n12 (stereo not drawn)	none
O=C(O)c1cccc(NS(=O)(=O)c2cccc(C(=O)Nc3ccccc3[N+](=O)[O-])c2)c1	none
Cc1ccc(N=Cc2cc(Br)cc(Cl)c2O)cc1	none
CCCC1C(=O)Nc2ccccc2N1C(=O)c1ccc(C(C)(C)C)cc1 (stereo not drawn)	TRPC4 PAM 16
CN(C)C(CNC(=S)Nc1ccccc1Cl)c1cccnc1 (stereo not drawn)	TRPC4 agonist 104
O=C1Cc2cc(S(=O)(=O)NCc3ccccc3Cl)cc3c2N1CCC3	none
Cc1ccc(-c2nc3cnccn3c2Nc2ccc3c(c2)OCO3)cc1	TRPC6 inh -5.7
CCOC(=O)C1CCN(c2cc3c(cc2NC(=O)c2cc(OC)ccc2Br)n(C)c(=O)n3C)CC1	TRPC4 PAM 12
O=C(Nc1ccccc1Cl)C(=O)c1cn(CC(=O)N2CCOCC2)c2ccccc12	none
Cc1ccc(Cn2c(=O)cc(C(=O)O)c3ccccc32)cc1	none
COc1ccc(CN2CCN(CCc3ccccc3)C(CCO)C2)cc1Cn1cncn1 (stereo not drawn)	none
Cc1ccc2nc3c(cc(C(=O)NCCc4ccccc4)c(=N)n3CCN3CCOCC3)c(=O)n2c1	none
Cc1[nH]c2ccccc2c1NC(=O)CN1CCN(C(=O)c2ccco2)CC1	none
COc1ccc(CNC(=O)CSc2n[nH]c(N)n2)cc1	none
Cc1ccc(S(=O)(=O)c2c(C(=O)c3ccccc3)cnc3cc4c(cc23)OCCO4)cc1	TRPC4 PAM 18
CSCCC(NC(=O)c1ccco1)C(=O)OC(C)C(=O)NC(=O)NC1CCCCC1 (stereo not drawn)	TRPC4 agonist 70
Cc1ccc(Nc2nc(N)c([N+](=O)[O-])c(N3CCOCC3)n2)cc1	none
Cc1nn(-c2nnc(NCc3ccccc3)nn2)c(C)c1Br	TRPC4 PAM 17
CC1Sc2ccc(S(=O)(=O)CCC(=O)NC3CCCC(C)C3C)cc2NC1=O (stereo not drawn)	none
COc1ccc(N2C(=O)CSC23C(=O)Nc2ccccc23)cc1 (stereo not drawn)	none
Oc1ccccc1N=Nc1ccccc1O	none
O=C(NCc1ccccc1)C1=C[C@H](c2ccc(C(F)(F)F)cc2)C[C@H](OCc2ccc(CO)cc2)O1	TRPC4 PAM 19
CN1CCN(NC(=O)Nc2cc(Cl)cc(Cl)c2)CC1	TRPC4 PAM 26
CCSc1nnc([C@H](Cc2c[nH]c3ccccc23)NC(=O)OC(C)(C)C)o1	TRPC4 PAM 17
O=c1ccc(-c2nc3cc(Cl)ccc3n2Cc2ccccc2)c[nH]1	TRPC4 PAM 10
O=C(c1ccc(N2CCOCC2)c([N+](=O)[O-])c1)N1CCCC(C(F)(F)F)C1 (stereo not drawn)	none
O=C(Nc1cccc(Cl)c1)c1ccc(-n2cncn2)c([N+](=O)[O-])c1	TRPC6 inh -5.5
COc1ccc(OC)c(CN2CCN(C(=O)c3ccc(F)cc3)CC2)c1	none
CCOCc1cn(CC(=O)c2ccc([N+](=O)[O-])cc2)c(C)nc1=N	none
CCN1CCN(c2ccc(S(=O)(=O)N3CCCCC3)cc2NC(=O)CC(C)c2ccccc2)CC1 (stereo not drawn)	TRPC4 agonist 118
CN(CC(=O)Nc1ccc(F)cc1)C(=O)COC(=O)c1ccccc1	TRPC4 PAM 106
CCOC(=O)C1CCCN(C(=O)CCCn2nnnc2CN2CCOCC2)C1 (stereo not drawn)	TRPC4 PAM 23
COc1ccc(-n2c3c(cc(C(=O)NNc4ccccc4)c2=O)C(=O)CC(C)(C)C3)cc1	TRPC4 agonist 70
CC(=O)n1c2c(c3ccccc31)OC(N)=C(C#N)C2c1ccc(C(C)C)cc1 (stereo not drawn)	TRPC4 PAM 12
CN(C)CCNc1ccc(Cl)cc1[N+](=O)[O-]	TRPC4 PAM 21
Cc1cc(C(=O)CN2C(=O)NC(CC(C)C)C2=O)c(C)n1-c1ccccc1F (stereo not drawn)	none
CCOC(=O)C1(CC2CCCCO2)CCN(Cc2nc3ccccc3[nH]2)CC1 (stereo not drawn)	TRPC4 agonist 115
COc1ccccc1CCC(=O)OCC(=O)Nc1c(C)nn(-c2ccccc2)c1C	none
CN1CCCCC1CCN1c2ccccc2Sc2ccc(S(C)=O)cc21 (stereo not drawn)	TRPC6 inh -7.48
COc1ccc(-c2nc3ccc(C)cn3c2NCc2ccc3c(c2)OCO3)cc1	none
CCOCCCNC(=O)c1ccc(N2CC3CC(C2)c2cccc(=O)n2C3)c(NC(=O)Nc2cccc(OC)c2)c1 (stereo not drawn)	none
CCOC(=O)C1CCCN(C(=O)Cn2nc(C)n3nc(-c4ccccc4)cc3c2=O)C1 (stereo not drawn)	none
O=[N+]([O-])c1ccc(N2CCCC2)nc1N1CCCC1	TRPC4 agonist 144
Cc1cc(OCC(=O)Nc2ccc(S(=O)(=O)N3CCN(C)CC3)cc2)ccc1Cl	none
COc1ccc(NC(=O)Nc2nnc(Cc3ccc(F)cc3)s2)cc1	none
CCOP(=O)(c1ccccc1)c1nc(-c2ccccc2Cl)oc1N1CCCCC1 (stereo not drawn)	TRPC4 PAM 17
CCOC(=O)c1cnc2ccc(C(=O)OC)cc2c1Nc1ccc2c(c1)OCCO2	none
OCc1nc2ccccc2n1CCOc1ccccc1	TRPC4 block -6
CCC(C(=O)NCCC1=CCCCC1)n1nc(C)c2c(C)n(-c3ccccc3)nc2c1=O (stereo not drawn)	none
Fc1cccc2sc(N3CCCC3)nc12	none
COCCn1c(SCc2cccc([N+](=O)[O-])c2)nc2ccccc2c1=O	TRPC4 block -6
Cc1nc(-c2cccc(Br)c2)ccc1C(=O)O	none
O=C(O)c1[nH]c2ccc([N+](=O)[O-])cc2c1-c1ccccc1	none
O=C(CSc1nnc(CNC(=O)c2c(F)cccc2F)o1)NCc1ccco1	none
